Experiments:
[1] = system: A549; assay: Cytotoxicity against human A549 cells by sulforhodamine B dye-staining method; assay type: functional, cell-based
In short: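 Human lung cancer A549 cells were stained with sulforhodamine B dye, and the IC50 was reported as the cytotoxicity value.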

[2] = system: P388; assay: Cytotoxicity against mouse P388 cells by microculture tetrazolium-formazan method; assay type: functional, cell-based
In short: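 Murine P388 leukemia cells were assayed by the microculture tetrazolium–formazan method, and the IC50 was reported as the cytotoxicity value.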

Row | SMILES | IC50 [1] [µmol] | IC50 [2] [µmol]
1 | CN(C)CCN1C(=O)c2cccc3cccc1c23 | 300 | 79.4
2 | CN(C)CCCN1C(=O)c2cccc3cccc1c23 | 22.9 | 7.76
3 | CN(C)CCNCCN1C(=O)c2cccc3cccc1c23 | 0.489 | 1.69
4 | O=C1c2ccc([N+](=O)[O-])c3cccc(c23)N1CCCl | 52.5 | 17.8
5 | O=C1c2cccc3cccc(c23)N1CCNCCN1C(=O)c2cccc3cccc1c23 | 29.5 | 13.8
